Tests used:
Assay type in all cases: functional
Conditions in all cases: read-out: GI
[1] = test system: Alternaria kikuchiana; assay: Fungistatic activity against Alternaria kikuchiana assessed as inhibition of mycelial growth measured at 5 ug/mL at 28 degC after 72 hr relative to control
Summary of the method: (§1)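 Compounds in acetone at stock levels of 500 and 50 µg/mL; 1 mL of stock mixed into 9 mL thawed potato dextrose agar at 50 °C and poured. Solidified plates were inoculated with a 4 mm mycelial disk, inverted, and held at 28 °C for 72 h. Water served as negative control, in triplicate. Inhibition was calculated as (C−T)/C × 100% from colony radii.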

[2] = test system: Fusarium graminearum; assay: Fungistatic activity against Fusarium graminearum assessed as inhibition of mycelial growth measured at 50 ug/mL at 28 degC after 72 hr relative to control
Summary of the method: (§2)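 Poisoned-food plate assay with Gibberella zeae. Compound in acetone (500 or 50 µg/mL stocks) is mixed 1:9 with molten potato dextrose agar at 50 °C and poured. Once set, plates are inoculated with a 4 mm mycelium disk, inverted, and held 72 h at 28 °C. Water is the negative control, run in triplicate. Colony radius is measured, and inhibition = (C−T)/C × 100%.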

[3] = test system: Alternaria kikuchiana; assay: Fungistatic activity against Alternaria kikuchiana assessed as inhibition of mycelial growth measured at 50 ug/mL at 28 degC after 72 hr relative to control; summary of the method: as §1
[4] = test system: Fusarium graminearum; assay: Fungistatic activity against Fusarium graminearum assessed as inhibition of mycelial growth measured at 5 ug/mL at 28 degC after 72 hr relative to control; summary of the method: as §2

## O=C(NC(=O)c1csnn1)OC1CCCCC1
[1]
  inhibition of growth at 5 µg/mL: 32%
[2]
  inhibition of growth at 50 µg/mL: 17%
[3]
  inhibition of growth at 50 µg/mL: 59%
[4]
  inhibition of growth at 5 µg/mL: 0%

## CCCCCCCOC(=O)NC(=O)c1csnn1
[1]
  inhibition of growth at 5 µg/mL: 20%
[2]
  inhibition of growth at 50 µg/mL: 92%
[3]
  inhibition of growth at 50 µg/mL: 50%
[4]
  inhibition of growth at 5 µg/mL: 78%

## CCCCCCCCCCCOC(=O)NC(=O)c1csnn1
[1]
  inhibition of growth at 5 µg/mL: 10%
[2]
  inhibition of growth at 50 µg/mL: 78%
[3]
  inhibition of growth at 50 µg/mL: 40%
[4]
  inhibition of growth at 5 µg/mL: 59%

## CC(C)CCOC(=O)NC(=O)c1csnn1
[1]
  inhibition of growth at 5 µg/mL: 25%
[2]
  inhibition of growth at 50 µg/mL: 100%
[3]
  inhibition of growth at 50 µg/mL: 50%
[4]
  inhibition of growth at 5 µg/mL: 15%

## CCCCCCSC(=O)NC(=O)c1csnn1
[1]
  inhibition of growth at 5 µg/mL: 4%
[2]
  inhibition of growth at 50 µg/mL: 75%
[3]
  inhibition of growth at 50 µg/mL: 27%
[4]
  inhibition of growth at 5 µg/mL: 25%

## CCCSC(=O)NC(=O)c1csnn1
[1]
  inhibition of growth at 5 µg/mL: 9%
[2]
  inhibition of growth at 50 µg/mL: 54%
[3]
  inhibition of growth at 50 µg/mL: 36%
[4]
  inhibition of growth at 5 µg/mL: 27%

## CCCCCCCSC(=O)NC(=O)c1csnn1
[1]
  inhibition of growth at 5 µg/mL: 4%
[2]
  inhibition of growth at 50 µg/mL: 35%
[3]
  inhibition of growth at 50 µg/mL: 32%
[4]
  inhibition of growth at 5 µg/mL: 12%

## CCCCCCOC(=O)NC(=O)c1csnn1
[1]
  inhibition of growth at 5 µg/mL: 54%
[2]
  inhibition of growth at 50 µg/mL: 92%
[3]
  inhibition of growth at 50 µg/mL: 90.7%
[4]
  inhibition of growth at 5 µg/mL: 23%

## CCCCCCCCOC(=O)NC(=O)c1csnn1
[1]
  inhibition of growth at 5 µg/mL: 20%
[2]
  inhibition of growth at 50 µg/mL: 81%
[3]
  inhibition of growth at 50 µg/mL: 50%
[4]
  inhibition of growth at 5 µg/mL: 63%

## CCCCCCCCCCCCCCCCOC(=O)NC(=O)c1csnn1
[1]
  inhibition of growth at 5 µg/mL: 14%
[2]
  inhibition of growth at 50 µg/mL: 67%
[3]
  inhibition of growth at 50 µg/mL: 27%
[4]
  inhibition of growth at 5 µg/mL: 0%

## CCCCOC(=O)NC(=O)c1csnn1
[1]
  inhibition of growth at 5 µg/mL: 23%
[2]
  inhibition of growth at 50 µg/mL: 11%
[3]
  inhibition of growth at 50 µg/mL: 50%
[4]
  inhibition of growth at 5 µg/mL: 6%

## CCCCCCCCCCCCCCOC(=O)NC(=O)c1csnn1
[1]
  inhibition of growth at 5 µg/mL: 15%
[2]
  inhibition of growth at 50 µg/mL: 100%
[3]
  inhibition of growth at 50 µg/mL: 50%
[4]
  inhibition of growth at 5 µg/mL: 0%

## O=C(NC(=O)c1csnn1)OCCCCCCCCCCBr
[1]
  inhibition of growth at 5 µg/mL: 0%
[2]
  inhibition of growth at 50 µg/mL: 42%
[3]
  inhibition of growth at 50 µg/mL: 41%
[4]
  inhibition of growth at 5 µg/mL: 25%

## CCCCCCCCSC(=O)NC(=O)c1csnn1
[1]
  inhibition of growth at 5 µg/mL: 0%
[2]
  inhibition of growth at 50 µg/mL: 31%
[3]
  inhibition of growth at 50 µg/mL: 18%
[4]
  inhibition of growth at 5 µg/mL: 10%

## CCCCCCCCCCOC(=O)NC(=O)c1csnn1
[1]
  inhibition of growth at 5 µg/mL: 54%
[2]
  inhibition of growth at 50 µg/mL: 75%
[3]
  inhibition of growth at 50 µg/mL: 54%
[4]
  inhibition of growth at 5 µg/mL: 42%

## CCCCSC(=O)NC(=O)c1csnn1
[1]
  inhibition of growth at 5 µg/mL: 32%
[2]
  inhibition of growth at 50 µg/mL: 10%
[3]
  inhibition of growth at 50 µg/mL: 36%
[4]
  inhibition of growth at 5 µg/mL: 0%

## CCCCCCCCCOC(=O)NC(=O)c1csnn1
[1]
  inhibition of growth at 5 µg/mL: 27%
[2]
  inhibition of growth at 50 µg/mL: 60%
[3]
  inhibition of growth at 50 µg/mL: 50%
[4]
  inhibition of growth at 5 µg/mL: 23%

## O=C(NC(=O)c1csnn1)OCCCCCCCCCCCCBr
[1]
  inhibition of growth at 5 µg/mL: 13%
[2]
  inhibition of growth at 50 µg/mL: 21%
[3]
  inhibition of growth at 50 µg/mL: 36%
[4]
  inhibition of growth at 5 µg/mL: 6%

## CCCCCOC(=O)NC(=O)c1csnn1
[1]
  inhibition of growth at 5 µg/mL: 36%
[2]
  inhibition of growth at 50 µg/mL: 42%
[3]
  inhibition of growth at 50 µg/mL: 45%
[4]
  inhibition of growth at 5 µg/mL: 4%

— ChEMBL document CHEMBL3046311, “Synthesis and antifungal activities of alkyl N-(1,2,3-thiadiazole-4-carbonyl) carbamates and S-alkyl N-(1,2,3-thiadiazole-4-carbonyl) carbamothioates” (2005)
